One assay deals with MCF7. Description: Antiproliferative activity against human MCF7 cells expressing estrogen receptor. Format: functional. The gist of the method:
(§1)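 Cell proliferation assay against SKBr3 (ER-negative, HER2-overexpressing) and MCF-7 (ER-positive) breast cancer cells. Values are mean ± standard deviation of at least two separate experiments, each performed in triplicate.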

The subject of a further assay is SK-BR-3. Description: Antiproliferative activity against estrogen receptor-deficient human SKBR3 cells expressing HER2. Format: functional. The procedure, abridged: as §1
The species entered for the next assay is Oryctolagus cuniculus. The assay can be described thus: Inhibition of Hsp90/Cdc37 interaction with [35S]-labeled His-tagged […] in rabbit reticulocyte lysate at 2 mM by Western blot analysis.
Assay [1] addresses T1, Heat shock protein HSP 90 (Oryctolagus cuniculus) (UniProt P11500).
T1 sequence (whole entry): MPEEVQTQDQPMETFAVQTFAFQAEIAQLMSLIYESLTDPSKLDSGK
The assay can be described thus: Inhibition of Hsp90-dependent activation of [35S]-labeled His-tagged […] in rabbit reticulocyte lysate by anti-His-tag pull down assay.

Assay [2] deals with T1, Heat shock protein HSP 90 (Oryctolagus cuniculus). Description: Inhibition of Hsp90-dependent maturation of [35S]-labeled His-tagged […] in rabbit reticulocyte lysate at 2 mM by anti-His-tag pull down assay.
In assay [3] the target is T2, Heat shock protein HSP90 (Homo sapiens) (UniProt P07900+P08238). Description: Inhibition of Hsp90 in human MCF7 cells assessed as Raf degradation at 50 to 1000 uM by Western blot analysis. Format: cell-based. A general note: Immunoblotting shows a protein as a band on a membrane.
Assay [4] deals with T2, Heat shock protein HSP90 (Homo sapiens). Description: Inhibition of Hsp90 in human MCF7 cells assessed as Her2 degradation at 50 to 1000 uM by Western blot analysis. Format: cell-based.
The target is the same in assay [5]. The assay can be described thus: Inhibition of Hsp90 in human MCF7 cells assessed as Akt degradation at 50 to 1000 uM by Western blot analysis. Format: cell-based.
Assay [6] has as its target T1, Heat shock protein HSP 90 (Oryctolagus cuniculus). The assay can be described thus: Inhibition of Hsp90-dependent activation of [35S]-labeled His-tagged […] in rabbit reticulocyte lysate at 2 mM by anti-His-tag pull down assay.
Assay [7] concerns the target T2, Heat shock protein HSP90 (Homo sapiens). Description: Inhibition of Hsp90 in human MCF7 cells assessed as Hsp90 degradation at 50 to 1000 uM by Western blot analysis. Format: cell-based.
Assay [8] addresses T1, Heat shock protein HSP 90 (Oryctolagus cuniculus). Particulars: 1 ug/ml.
Assay [9] shares this target. The settings on record: 1 ug/ml. The source holds these as a separate data set.
For assay [10], the target named is T2, Heat shock protein HSP90 (Homo sapiens). Description: Inhibition of Hsp90 in human MCF7 cells assessed as Raf degradation after 24 hrs by Western blot analysis. Format: cell-based. The procedure, abridged:
(§2)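 MCF-7 breast cancer cells were treated for 24 h with a range of compound concentrations. Cell lysates were probed by Western blot for Her2, Raf, Akt and Hsp90, with actin as a non-client control.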

Assay [11] shares this target. The assay can be described thus: Inhibition of Hsp90 in human MCF7 cells assessed as Akt degradation after 24 hrs by Western blot analysis. Format: cell-based. The gist of the method:
as §2

Assay [12] shares this target. The assay can be described thus: Inhibition of Hsp90 in human MCF7 cells assessed as Her2 degradation after 24 hrs by Western blot analysis. Format: cell-based. The procedure, abridged: as §2
Assay [13] has the same target. The assay can be described thus: Inhibition of Hsp90 in human MCF7 cells assessed as degradation after 24 hrs by Western blot analysis.

Calls of active or inactive are those of the source. No cut-off for these calls is given here.

`COc1cc(C2Oc3cc(C4Oc5ccc(O)cc5C(=O)C4O)ccc3OC2CO)ccc1O` (configuration not stated): the Activity in the assay on MCF7 stood at 17.8 µM; in the assay on SK-BR-3, 13.41 µM.

As to `COc1cc(C2Oc3cc([C@H]4Oc5cc(O)cc(O)c5C(=O)[C@@H]4O)ccc3OC2CO)ccc1O` (stereo in doubt) [SILIBININ], the Activity with MCF7 is 222.8 µM; with SK-BR-3 it was 197 µM.

On to `COc1cc(C2Oc3cc(/C=C/C(=O)c4ccc(O)cc4O)ccc3OC2CO)ccc1O` (configuration not stated), for which the Activity in the assay with MCF7 worked out at 16.91 µM; in the assay on SK-BR-3 it was 37.14 µM.

On to `COc1cc(C2Oc3cc([C@H]4Oc5cc(O)cc(O)c5C(=O)[C@@H]4O)ccc3OC2CO)ccc1O` (stereo in doubt), for which the inhibition entry in the assay listed under Oryctolagus cuniculus was “inactive”. Besides, the inhibition result in [1] is “Dose-dependent effect”. In addition, the inhibition result in [2], in assay [3], in assay [4], in [5], in assay [6] and in assay [7] was “Active” throughout.

For the compound `COc1cc(C2Oc3cc(/C=C/C(=O)c4c(O)cc(O)cc4O)ccc3OC2CO)ccc1O` (configuration not stated), the Activity in the assay on MCF7 was 109.3 µM; in the assay on SK-BR-3, 111.4 µM.

For the compound `COC1=C2C[C@@H](C)C[C@H](OC)[C@H](O)[C@@H](C)/C=C(\C)[C@H](OC(N)=O)[C@@H](OC)/C=C\C=C(/C)C(=O)NC(=CC1=O)C2=O`, the inhibition result in assay [8] and in assay [9] was “Active” throughout.

As for `COc1cc(C2Oc3cc(/C=C/C(=O)c4c(O)cccc4O)ccc3OC2CO)ccc1O` (configuration not stated), the figures for the Activity with MCF7 and in the assay on SK-BR-3 were 22.58 µM and 25.03 µM, respectively.

Regarding `COc1cc(C2Oc3cc(C4CC(=O)c5ccccc5O4)ccc3OC2CO)ccc1O` (configuration not stated), the Activity with MCF7 was 13.66 µM; in the assay with SK-BR-3, 16.25 µM.

Consider `COc1cc(C2Oc3cc(C4Oc5cc(O)ccc5C(=O)C4O)ccc3OC2CO)ccc1O` (configuration not stated), for which the Activity in the assay on MCF7 amounted to 11.92 µM; with SK-BR-3, 16.04 µM.

With `COc1cc(C2Oc3cc(/C=C/C(=O)c4ccccc4O)ccc3OC2CO)ccc1O` (configuration not stated), the Activity was 12.07 µM in the assay on MCF7 and 19.87 µM in the assay on SK-BR-3.

In the case of `COc1cc(C2Oc3cc(C4Oc5ccccc5C(=O)C4O)ccc3OC2CO)ccc1O` (configuration not stated), the Activity in the assay on MCF7 stood at 13.42 µM; in the assay on SK-BR-3, 11.12 µM. In addition, the inhibition result in assay [10], in assay [11], in assay [12] and in [13] was “Dose-dependent effect” in each case.

On to `COc1cc(C2Oc3cc(C4CC(=O)c5ccc(O)cc5O4)ccc3OC2CO)ccc1O` (configuration not stated), for which the values for the Activity with MCF7 and in the assay with SK-BR-3 were 41.58 µM and 41.91 µM, respectively.

For the compound `COc1cc(C2Oc3cc(/C=C/C(=O)c4cc(O)ccc4O)ccc3OC2CO)ccc1O` (configuration not stated), the Activity with MCF7 was found to be 12.17 µM; in the assay with SK-BR-3, 35.84 µM.

With `COc1cc(C2Oc3cc(C4CC(=O)c5c(O)cc(O)cc5O4)ccc3OC2CO)ccc1O` (configuration not stated), the Activity with MCF7 is 104.2 µM; in the assay with SK-BR-3, 101.2 µM.

As for `COc1cc(C2Oc3cc(C4CC(=O)c5c(O)cccc5O4)ccc3OC2CO)ccc1O` (configuration not stated), the Activity was 50.32 µM with MCF7 and 47.73 µM in the assay on SK-BR-3.

Take `COc1cc(C2Oc3cc(C4Oc5cccc(O)c5C(=O)C4O)ccc3OC2CO)ccc1O` (configuration not stated): the Activity with MCF7 was determined as 17.66 µM; in the assay on SK-BR-3, 11.9 µM.

As for `COc1cc(C2Oc3cc(C4CC(=O)c5cc(O)ccc5O4)ccc3OC2CO)ccc1O` (configuration not stated), the Activity in the assay on MCF7 turned out to be 15.62 µM; with SK-BR-3, 15.63 µM. Further, the inhibition entry in assay [10], in assay [11], in [12] and in assay [13] was “Dose-dependent effect” each time.

Consider `COc1cc(C2Oc3cc([C@H]4Oc5cc(O)cc(O)c5C(=O)[C@@H]4O)ccc3OC2CO)ccc1O` (stereo in doubt; 24) [SILIBININ], for which the Activity with MCF7 came out at 196.4 µM; in the assay on SK-BR-3, 196.3 µM.

Regarding `O=C1c2c(O)cc(O)cc2OC(c2ccc3c(c2)OC(c2ccc(O)cc2)C(CO)O3)C1O` (configuration not stated), the Activity in the assay on MCF7 is 138.7 µM; in the assay on SK-BR-3 it was 210.6 µM.

Values taken from ChEMBL document CHEMBL1772946, “Identification and initial SAR of silybin: an Hsp90 inhibitor” (Bioorg Med Chem Lett, 2011).
